Data reported in article PMC10088587 (Archives of Microbiology, 2023).
Values after ≈ are worked out from the molar mass of the structure shown. Where a name gives a salt, the structure may show the parent alone.

Experiments:
[1] = Cytotoxicity assay; type: cell-based; conditions: dog, MDCK cells
In short: (§1)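 MDCK cells seeded at 3×10^4/well in 10% FBS and grown 24 h at 37 °C to semi-confluency. Exposed 48 h to twofold dilutions of test compound (2.5 to 0.001 mg/ml), 4 wells per dilution. MTT for 2–3 h at 37 °C in the dark, formazan dissolved in DMSO, OD read at 540 nm, viability taken as % of untreated control. CC50 read from dose-response curves.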

[2] = system: influenza A/PR/8/34 (H1N1) virus; type: cell-based
[3] = system: H1N1-induced apoptosis in MDCK cells; type: cell-based
[4] = system: MDCK cells; test: Cytotoxicity assay; type: cell-based; conditions: 48 h, MTT; for NCTC (EC50): NCTC was selected as EC50 (HA test)
In short: as §1

[5] = Critical micelle concentration; type: physicochemical
[6] = system: MDCK cells; type: cell-based
[7] = molecular target: virus surface HA glycoprotein (Influenza A virus, UniProt P03452); test: Hemagglutination inhibition assay; type: biochemical; conditions: twofold dilutions from CC50, 4 HA unit of virus, 1% cRBC
Chain of virus surface HA glycoprotein (P03452 18-342 limits assumed): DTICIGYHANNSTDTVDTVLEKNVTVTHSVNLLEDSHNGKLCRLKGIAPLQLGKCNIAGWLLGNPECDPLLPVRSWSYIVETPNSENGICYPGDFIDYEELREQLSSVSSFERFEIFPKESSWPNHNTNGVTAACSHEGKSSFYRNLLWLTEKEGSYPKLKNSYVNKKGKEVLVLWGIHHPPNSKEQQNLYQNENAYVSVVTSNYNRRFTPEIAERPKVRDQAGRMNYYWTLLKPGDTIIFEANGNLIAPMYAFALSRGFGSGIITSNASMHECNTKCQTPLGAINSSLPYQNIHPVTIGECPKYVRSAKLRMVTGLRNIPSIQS
Chain of virus surface HA glycoprotein (P03452 344-565 limits assumed): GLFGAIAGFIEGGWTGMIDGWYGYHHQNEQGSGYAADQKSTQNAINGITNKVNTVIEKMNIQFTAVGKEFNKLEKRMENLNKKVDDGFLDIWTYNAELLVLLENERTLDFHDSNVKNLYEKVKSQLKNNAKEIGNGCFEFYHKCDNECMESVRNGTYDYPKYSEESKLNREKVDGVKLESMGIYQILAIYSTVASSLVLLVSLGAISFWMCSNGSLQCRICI

SMILES	Log HA decrement (mean ± SD), Co-pen [2] [logs]	Apoptosis evaluation (%), Q4 healthy cells [3] [%]	CC50 [4] [µg/mL]	NCTC (EC50) [4] [µg/mL]	CMC (critical micelle concentration) [5]	also measured
NC12CC3CC(CC(C3)C1)C2 [Ama, amantadine hydrochloride, reference compound]	7	–	–	–	–	CC50 at 48 h [1]: 197 ± 1.5 µg/mL; EC50 at 48 h [1]: 98.5 µg/mL
CCCCCCCCCCCCCCCC[N+](C)(C)CCCCCC[N+](C)(C)CCCCCCCCCCCCCCCC.[Br-].[Br-] [GSA, Hexamethylene-1,6-bis(N,N-dimethyl-N-hexadecylammonium bromide)]	6.5	54.85	7.7 ± 0.0	2.6 ± 1.7	0.034	–
CCCCCCCCCCCC[N+](C)(C)CCCNCCC[N+](C)(C)CCCCCCCCCCCC.[Br-].[Br-] [GSB, 4-aza-1,7-heptane-bis(N,N-dimethyl-N-dodecylammonium bromide)]	–	–	1.9 ± 0.1	0.7 ± 0.3	1.047	Apoptosis evaluation (%), Q2 late apoptosis [3]: 49.50%
CCCCCCCCCCCC[N+](C)(C)CCCCCCCCCC[N+](C)(C)CCCCCCCCCCCC.[Br-].[Br-] [GSC, Decamethylene-1,10-bis(N,N-dimethyl-N-dodecylammonium bromide)]	6.5	37.50	4.0 ± 0.0	1.2 ± 0.6	0.63	Apoptosis evaluation (%), Q4 healthy cells [6]: 37.500 ± 9.900%; Log HA decrement (mean ± SD), Pre-pen [2]: 4.5 logs
CCCCCCCCCCCC[N+](C)(C)CCOCC[N+](C)(C)CCCCCCCCCCCC.[Br-].[Br-] [GSD, 3-oxa-1,5-pentane-bis(N,N-dimethyl-N-dodecylammonium bromide)]	–	–	4.9 ± 0.1	1.7 ± 0.6	1.047	Apoptosis evaluation (%), Q2 late apoptosis [3]: 46.70%; Log HA decrement (mean ± SD), Post-pen [2]: 5.5 logs
CCCCCCCCCCCC[N+](C)(C)CCCCCC[N+](C)(C)CCCCCCCCCCCC.[Br-].[Br-] [GSE, Hexamethylene-1,6-bis (N,N-dimethyl-N-dodecylammonium bromide)]	–	–	3.4 ± 0.0	0.9 ± 0.5	0.98	Apoptosis evaluation (%), Q3 early apoptosis [3]: 54.10%
CCCCCCCCCCCCCCCC[N+](C)(C)CCCCCCCCCC[N+](C)(C)CCCCCCCCCCCCCCCC.[Br-].[Br-] [GSF, Decamethylene-1,10-bis(N,N-dimethyl-N-hexadecylammonium bromide)]	–	70.50	8.8 ± 0.0	1.7 ± 0.5	0.032	Apoptosis evaluation (%), Q4 healthy cells [6]: 82.950 ± 8.132%
CCCCCCCCCCCCCCCC[N+](C)(C)CCCCCCCCCCCC[N+](C)(C)CCCCCCCCCCCCCCCC.[Br-].[Br-] [GSG, Dodecamethylene-1,12-bis(N,N-dimethyl-N-hexadecylammonium bromide)]	–	70.10	11.9 ± 0.0	1.7 ± 1.3	0.022	–
CCCCCCCCCCCCCCCC[N+](C)(C)Cc1ccc(C[N+](C)(C)CCCCCCCCCCCCCCCC)cc1.[Br-].[Br-] [GSH, 1,4-phenylene-bis(methylene)bis (N,N-dimethyl-N-hexadecylammonium bromide)]	–	68.05	522.2 ± 0.0	36.7 ± 28.6	0.48	–
CCCCCCCCCCCCCCCCCC[N+](C)(C)CCCCCCCCCC[N+](C)(C)CCCCCCCCCCCCCCCCCC.[Br-].[Br-] [GSI, Decamethylene-1,10-bis(N,N-dimethyl-N-octadecylammonium bromide)]	–	77.90	16.4 ± 0.0	2.6 ± 1.5	0.0213	Apoptosis evaluation (%), Q4 healthy cells [6]: 84.850 ± 1.202%
CCCCCCCCCCCCCCCCCC[N+](C)(C)CCCCCCCCCCCC[N+](C)(C)CCCCCCCCCCCCCCCCCC.[Br-].[Br-] [GSJ, Dodecamethylene-1, 12-bis (N, N-dimethyl-N-octadecylammonium bromide)]	–	68.75	48.6 ± 0.0	0.6 ± 0.2	0.0331	–
CCCCCCCCCCCCCCCCCC[N+](C)(C)Cc1ccc(C[N+](C)(C)CCCCCCCCCCCCCCCCCC)cc1.[Br-].[Br-] [GSK, 1,4-phenylene-bis(methylene) bis (N,N-dimethyl-N-octadecylammonium bromide)]	–	–	1229.2 ± 0.0	307.3 ± 0.0	0.29	–
CCC(CC)O[C@@H]1C=C(C(=O)O)C[C@H](N)[C@H]1NC(C)=O [Ose, oseltamivir carboxylate, reference compound]	8	–	788.5 ± 6.0 (≈ 2770 µM)	394.2 ± 0.0	–	Dilution to give HI + [7]: 1st; Log HA decrement (mean ± SD), Post-pen [2]: 8 logs; Log HA decrement (mean ± SD), Pre-pen [2]: 8 logs
